Activity calls are given as the source filed them. The rule behind the calls is not given here.
Columns and labels:
DU-145 [1] = experiment: Cell cycle arrest in human DU145 cells assessed as accumulation at G0/G1 phase at 4 uM after 24 hrs by propidium iodide staining based FACS analysis (reference value: 64.1%); format: functional
DU-145 [2] = experiment: Cell cycle arrest in human DU145 cells assessed as accumulation at G2/M phase at 4 uM after 24 hrs by propidium iodide staining based FACS analysis (reference value: 16.38%); format: functional
DU-145 [3] = experiment: Cell cycle arrest in human DU145 cells assessed as accumulation at G2/M phase at 1 uM after 24 hrs by propidium iodide staining based FACS analysis (reference value: 16.38%); format: functional
DU-145 [4] = experiment: Induction of apoptosis in human DU145 cells assessed as apoptotic body formation at 8 uM after 48 hrs by acridine orange/ethidium bromide staining-based fluorescence microscopic analysis; format: functional, cell-based
Outline: (§1)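 Treated DU145 cells were double-stained with acridine orange and ethidium bromide and imaged by fluorescence microscopy. Acridine orange stains intact nuclei green; ethidium bromide stains nuclei of membrane-compromised cells red. Cells were scored for blebbing, chromatin condensation, shrinkage and apoptotic bodies versus control.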

DU-145 [5] = experiment: Cell cycle arrest in human DU145 cells assessed as accumulation at S phase at 8 uM after 24 hrs by propidium iodide staining based FACS analysis (reference value: 7.93%); format: functional
MDA-MB-453 = experiment: Cytotoxicity against human MDA-MB-453 cells after 48 hrs by MTT assay; format: functional, cell-based; conditions: MDA-MB-453, 48 h
Outline: (§2)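 The human cancer lines and mouse 4T1 breast cells were treated with compound for 48 h and assessed by MTT assay. IC50 is the concentration giving 50% inhibition. 5-Fluorouracil served as the MTT standard.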

DU-145 [6] = experiment: Induction of apoptosis in human DU145 cells assessed as formation of condensed nuclei at 2 to 8 uM after 24 hrs by DAPI staining based fluorescence microscopic method
DU-145 [7] = experiment: Cell cycle arrest in human DU145 cells assessed as accumulation at S phase at 2 uM after 24 hrs by propidium iodide staining based FACS analysis (reference value: 7.93%); format: functional
DU-145 [8] = experiment: Cell cycle arrest in human DU145 cells assessed as accumulation at G2/M phase at 2 uM after 24 hrs by propidium iodide staining based FACS analysis (reference value: 16.38%); format: functional
DU-145 [9] = experiment: Cell cycle arrest in human DU145 cells assessed as accumulation at G0/G1 phase at 8 uM after 24 hrs by propidium iodide staining based FACS analysis (reference value: 64.1%); format: functional
DU-145 [10] = experiment: Induction of apoptosis in human DU145 cells assessed as increase in intracellular reactive oxygen species after 6 hrs by DCFDA dye based spectrofluorometeric method; format: functional, cell-based
Outline: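 Intracellular ROS in DU145 cells was measured by DCFDA fluorescence after 6 h of treatment at several doses. Comparators were N-acetyl cysteine pretreatment before compound and H2O2-treated cells. Values are mean ± SD of three independent experiments.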

DU-145 [11] = experiment: Cell cycle arrest in human DU145 cells assessed as accumulation at G0/G1 phase at 2 uM after 24 hrs by propidium iodide staining based FACS analysis (reference value: 64.1%); format: functional
4T1 = experiment: Cytotoxicity against mouse 4T1 cells after 48 hrs by MTT assay; format: functional, cell-based; conditions: 4T1, 48 h; outline: as §2
DU-145 [12] = experiment: Induction of apoptosis in human DU145 cells assessed as horse shoe shaped nuclei at 2 to 8 uM after 24 hrs by DAPI staining based fluorescence microscopic method
Bos taurus = species: Bos taurus; experiment: Binding affinity to calf thymus DNA assessed as increase in viscosity at 5 uM by Rolling-ball viscometric method
MDA-MB-231 = experiment: Cytotoxicity against human MDA-MB-231 cells after 48 hrs by MTT assay; format: functional, cell-based; conditions: MDA-MB-231, 48 h; outline: as §2
DU-145 [13] = experiment: Induction of apoptosis in human DU145 cells assessed as chromatin condensation at 8 uM after 48 hrs by acridine orange/ethidium bromide staining-based fluorescence microscopic analysis; format: functional, cell-based; outline: as §1
BT-549 = experiment: Cytotoxicity against human BT549 cells after 48 hrs by MTT assay; format: functional, cell-based; conditions: BT-549, 48 h; outline: as §2
DU-145 [14] = experiment: Induction of apoptosis in human DU145 cells assessed as loss of mitochondrial membrane potential after 24 hrs by JC1 staining-based fluorescence microscopic method; format: functional, cell-based
Outline: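 DU145 cells were treated at 2, 4 and 8 µM for 24 h and stained with JC-1. Orange aggregates mark polarised mitochondria and green monomers mark depolarised ones, imaged by fluorescence. JC-1 aggregate intensity was quantified by spectrofluorometry.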

PC-3 = experiment: Cytotoxicity against human PC3 cells after 48 hrs by MTT assay; format: functional, cell-based; conditions: PC-3, 48 h; outline: as §2
DU-145 [15] = experiment: Cytotoxicity against human DU145 cells after 48 hrs by MTT assay; format: functional, cell-based; conditions: DU-145, 48 h; outline: as §2
DU-145 [16] = experiment: Induction of apoptosis in human DU145 cells assessed as nuclear shrinkage at 2 to 8 uM after 48 hrs by phase contrast microscopic method; format: functional, cell-based
Outline: (§3)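 Phase-contrast microscopy of DU145 cells treated at 2, 4 and 8 µM. Images were captured and scored against untreated control for cell detachment and nuclear shrinkage.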

DU-145 [17] = experiment: Cell cycle arrest in human DU145 cells assessed as accumulation at G2/M phase at 8 uM after 24 hrs by propidium iodide staining based FACS analysis (reference value: 16.38%); format: functional
DU-145 [18] = experiment: Cell cycle arrest in human DU145 cells assessed as accumulation at S phase at 4 uM after 24 hrs by propidium iodide staining based FACS analysis (reference value: 7.93%); format: functional
DU-145 [19] = experiment: Cell cycle arrest in human DU145 cells assessed as increase in accumulation at G0/G1 phase after 24 hrs by propidium iodide staining based FACS analysis; format: functional
HeLa = experiment: Cytotoxicity against human HeLa cells after 48 hrs by MTT assay; format: functional, cell-based; outline: as §2
DU-145 [20] = experiment: Cell cycle arrest in human DU145 cells assessed as accumulation at S phase at 1 uM after 24 hrs by propidium iodide staining based FACS analysis (reference value: 7.93%); format: functional
DU-145 [21] = experiment: Induction of apoptosis in human DU145 cells assessed as cell detachment at 2 to 8 uM after 48 hrs by phase contrast microscopic method; format: functional, cell-based; outline: as §3
DU-145 [22] = experiment: Cell cycle arrest in human DU145 cells assessed as accumulation at G0/G1 phase at 1 uM after 24 hrs by propidium iodide staining based FACS analysis (reference value: 64.1%); format: functional
DU-145 [23] = experiment: Induction of apoptosis in human DU145 cells assessed as membrane blebbing at 8 uM after 48 hrs by acridine orange/ethidium bromide staining-based fluorescence microscopic analysis; format: functional, cell-based; outline: as §1
HGC-27 = experiment: Cytotoxicity against human HGC27 cells after 48 hrs by MTT assay; format: functional, cell-based; conditions: HGC-27, 48 h; outline: as §2
A549 = experiment: Cytotoxicity against human A549 cells after 48 hrs by MTT assay; format: functional, cell-based; conditions: A549, 48 h; outline: as §2
DU-145 [24] = experiment: Induction of apoptosis in human DU145 cells assessed as cell shrinkage at 8 uM after 48 hrs by acridine orange/ethidium bromide staining-based fluorescence microscopic analysis; format: functional; outline: as §1

COc1cc2cc(Cn3cc(CN4C(=O)c5cccc6cccc(c56)C4=O)nn3)c3cc(OC)c(OC)cc3c2cc1OC
Activity (DU-145 [1]): 80.37%
Activity (DU-145 [2]): 11.7%
Activity (DU-145 [3]): 20.46%
Activity (DU-145 [4]): Active
Activity (DU-145 [5]): 1.91%
IC50 (MDA-MB-453): 5.1 µM
Activity (DU-145 [6]): Active
Activity (DU-145 [7]): 6.37%
Activity (DU-145 [8]): 16.71%
Activity (DU-145 [9]): 88.62%
Activity (DU-145 [10]): Dose-dependent effect
Activity (DU-145 [11]): 73.32%
IC50 (4T1): 4.2 µM
Activity (DU-145 [12]): Active
Activity (Bos taurus): Active
IC50 (MDA-MB-231): 4.2 µM
Activity (DU-145 [13]): Active
IC50 (BT-549): 3.7 µM
Activity (DU-145 [14]): Dose-dependent effect
IC50 (PC-3): 8.5 µM
IC50 (DU-145 [15]): 1.5 µM
Activity (DU-145 [16]): Active
Activity (DU-145 [17]): 7.64%
Activity (DU-145 [18]): 5.37%
Activity (DU-145 [19]): Dose-dependent effect
IC50 (HeLa): 2.9 µM
Activity (DU-145 [20]): 4.4%
Activity (DU-145 [21]): Active
Activity (DU-145 [22]): 71.1%
Activity (DU-145 [23]): Active
IC50 (HGC-27): 5.1 µM
IC50 (A549): > 20 µM
Activity (DU-145 [24]): Active

From ChEMBL document CHEMBL4028832, “Design and synthesis of 1,2,3-triazolo-phenanthrene hybrids as cytotoxic agents” (Bioorg Med Chem Lett, 2017)
